Results from ChEMBL document CHEMBL3997801, “Design, Palladium-Catalyzed Synthesis, and Biological Investigation of 2-Substituted 3-Aroylquinolin-4(1H)-ones as Inhibitors of the Hedgehog Signaling Pathway” (J Med Chem, 2017).
The source made the active and inactive calls. No cut-off for these calls is given here.

Legend:
[1] = biological target: Protein smoothened (Mus musculus) (UniProt P56726); test: Antagonist activity at Smo in […]-stimulated mouse granule cell progenitors assessed as inhibition of Hh signaling pathway-dependent cell proliferation by measuring suppression of Gli1 protein expression at 5 uM after 24 hrs by Western blot method
[2] = biological target: Protein smoothened (Mus musculus) (UniProt P56726); test: Antagonist activity at Smo in mouse ASZ001 cells assessed as inhibition of Hh signaling pathway by measuring suppression of CycD1 mRNA expression at 10 uM after 48 hrs by qRT-PCR method; assay type: cell-based
In short: (§1)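 ASZ001 BCC cells (154CF medium, 2% chelated FBS, 0.05 mM CaCl2), treated 48 h with compound or DMSO. Transcripts quantified by qRT-PCR relative to a calibrator, normalized to β2-microglobulin and HPRT.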

[3] = biological target: Protein smoothened (Mus musculus) (UniProt P56726); test: Antagonist activity at Smo in Ptch1-/- mouse MEF assessed as inhibition of Hh signaling pathway by measuring suppression of Gli2 mRNA expression at 5 uM after 48 hrs by qRT-PCR method
[4] = biological target: Protein smoothened (Mus musculus) (UniProt P56726); test: Antagonist activity at Smo in Ptch1-/- mouse MEF assessed as inhibition of Hh signaling pathway by measuring suppression of Gli1 mRNA expression at 5 uM after 48 hrs by qRT-PCR method
[5] = biological target: Protein smoothened (Mus musculus) (UniProt P56726); test: Antagonist activity at Smo in […]-stimulated mouse granule cell progenitors assessed as inhibition of Hh signaling pathway-dependent cell proliferation by measuring suppression of Gli2 mRNA expression at 5 uM after 24 hrs by qRT-PCR method
[6] = biological target: Protein smoothened (Mus musculus) (UniProt P56726); test: Antagonist activity at Smo in Ptch1+/- mouse medulloblastoma cells assessed as inhibition of Hh signaling pathway by measuring suppression of CycD2 mRNA expression at 10 uM after 24 hrs by qRT-PCR method
In short: (§2)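 Freshly isolated Ptch1± mouse MB cells in short-term culture, treated 24 h with compound (10 μM) or DMSO. mRNA measured by qRT-PCR against a calibrator (arbitrary units) and normalized to β2-microglobulin and HPRT. Mean ± SD of three independent experiments.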

Mus musculus = species: Mus musculus; test: (§3) Inhibition of Bodipy-cyclopamine binding to mouse FLAG-tagged Smo D477G mutant expressed in HEK293 cells after 3 hrs by Hoechst staining based fluorescence assay; assay type: cell-based
In short: (§4)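 Cells transiently transfected with mouse Flag-tagged Smo WT or D477G were washed in PBS/0.5% FBS, fixed 10 min in 4% paraformaldehyde and permeabilized with 0.2% Triton X-100. They were then incubated 3 h at 37 °C with Bodipy-cyclopamine 5 nM plus compound, with Hoechst nuclear stain. Green signal was scored in 3–4 fields per coverslip (20×) as % of binding with BC alone.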

[7] = as §3; assay type: cell-based; in short: as §4
[8] = biological target: Protein smoothened (Mus musculus) (UniProt P56726); test: Antagonist activity at Smo in […]-stimulated mouse granule cell progenitors assessed as inhibition of Hh signaling pathway-dependent cell proliferation by measuring suppression of CycD1 mRNA expression at 5 uM after 24 hrs by qRT-PCR method
[9] = biological target: Protein smoothened (Mus musculus) (UniProt P56726); test: Antagonist activity at Smo in Ptch1-/- mouse MEF assessed as inhibition of Hh signaling pathway by measuring suppression of Ptch1 mRNA expression at 5 uM after 48 hrs by qRT-PCR method
[10] = biological target: Protein smoothened (Mus musculus) (UniProt P56726); test: Antagonist activity at Smo in Ptch1-/- mouse MEF assessed as inhibition of Hh signaling pathway by measuring suppression of CycD1 mRNA expression at 5 uM after 48 hrs by qRT-PCR method
[11] = biological target: Protein smoothened (Mus musculus) (UniProt P56726); test: Antagonist activity at Smo in Ptch1+/- mouse medulloblastoma cells assessed as inhibition of Hh signaling pathway by measuring suppression of Gli1 mRNA expression at 10 uM after 24 hrs by qRT-PCR method; in short: as §2
[12] = biological target: Protein smoothened (Mus musculus) (UniProt P56726); test: Antagonist activity at Smo in […]-stimulated mouse granule cell progenitors assessed as inhibition of Hh signaling pathway-dependent cell proliferation by measuring suppression of Gli1 mRNA expression at 5 uM after 24 hrs by qRT-PCR method
[13] = biological target: Protein smoothened (Mus musculus) (UniProt P56726); test: Antagonist activity at Smo in […]-stimulated mouse granule cell progenitors assessed as inhibition of Hh signaling pathway-dependent cell proliferation by measuring suppression of CycD2 mRNA expression at 5 uM after 24 hrs by qRT-PCR method
[14] = biological target: Protein smoothened (Mus musculus) (UniProt P56726); test: Antagonist activity at Smo in […]-stimulated mouse granule cell progenitors assessed as inhibition of Hh signaling pathway-dependent cell proliferation by measuring suppression of N-Myc mRNA expression at 5 uM after 24 hrs by qRT-PCR method
[15] = biological target: Protein smoothened (Mus musculus) (UniProt P56726); test: Antagonist activity at Smo in mouse ASZ001 cells assessed as inhibition of Hh signaling pathway by measuring suppression of CycD2 mRNA expression at 10 uM after 48 hrs by qRT-PCR method; assay type: cell-based; in short: as §1
[16] = biological target: Protein smoothened (Mus musculus) (UniProt P56726); test: Antagonist activity at Smo in […]-stimulated mouse granule cell progenitors assessed as inhibition of Hh signaling pathway-dependent cell proliferation by measuring suppression of Ptch1 mRNA expression at 5 uM after 24 hrs by qRT-PCR method
[17] = biological target: Protein smoothened (Mus musculus) (UniProt P56726); test: Antagonist activity at Smo in mouse ASZ001 cells assessed as inhibition of Hh signaling pathway by measuring suppression of BMP2 mRNA expression at 10 uM after 48 hrs by qRT-PCR method; assay type: cell-based; in short: as §1
[18] = biological target: Protein smoothened (Mus musculus) (UniProt P56726); test: Antagonist activity at Smo in mouse ASZ001 cells assessed as inhibition of Hh signaling pathway by measuring suppression of Gli1 mRNA expression at 10 uM after 48 hrs by qRT-PCR method; assay type: cell-based; in short: as §1
[19] = biological target: Protein smoothened (Mus musculus) (UniProt P56726); test: Antagonist activity at Smo in Ptch1-/- mouse MEF assessed as inhibition of Hh signaling pathway by measuring suppression of CycD2 mRNA expression at 5 uM after 48 hrs by qRT-PCR method
[20] = biological target: Protein smoothened (Mus musculus) (UniProt P56726); test: Antagonist activity at Smo in […]-stimulated mouse granule cell progenitors assessed as inhibition of Hh signaling pathway-dependent cell proliferation by measuring suppression of NMyc protein expression at 5 uM after 24 hrs by Western blot method
[21] = biological target: Protein smoothened (Mus musculus) (UniProt P56726); test: Antagonist activity at Smo in Ptch1+/- mouse medulloblastoma cells assessed as inhibition of Hh signaling pathway by measuring suppression of Ptch1 mRNA expression at 10 uM after 24 hrs by qRT-PCR method; in short: as §2
[22] = biological target: Protein smoothened (Mus musculus) (UniProt P56726); test: Antagonist activity at Smo in Ptch1-/- mouse MEF assessed as inhibition of Hh signaling pathway by measuring suppression of Igf2 mRNA expression at 5 uM after 48 hrs by qRT-PCR method
[23] = biological target: Protein smoothened (Mus musculus) (UniProt P56726); test: Antagonist activity at Smo in […]-stimulated mouse granule cell progenitors assessed as inhibition of Hh signaling pathway-dependent cell proliferation by measuring suppression of CycD1 protein expression at 5 uM after 24 hrs by Western blot method
[24] = biological target: Protein smoothened (Mus musculus) (UniProt P56726); test: Antagonist activity at Smo in Ptch1+/- mouse medulloblastoma cells assessed as inhibition of Hh pathway dependent cell growth up to 72 hrs by trypan blue assay
In short: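 Primary MB cells freshly isolated from Ptch1± mouse tumours, used in short-term culture to keep Hh sensitivity; compound 10 μM or DMSO control; viable cells counted by trypan blue after 24, 48 and 72 h. Mean ± SD of three independent experiments.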

[25] = biological target: Protein smoothened (Mus musculus) (UniProt P56726); test: Antagonist activity at Smo in mouse ASZ001 cells assessed as inhibition of Hh signaling pathway by measuring suppression of Ptch1 mRNA expression at 10 uM after 48 hrs by qRT-PCR method; assay type: cell-based; in short: as §1
[26] = biological target: Protein smoothened (Mus musculus) (UniProt P56726); test: Antagonist activity at Smo in mouse ASZ001 cells assessed as inhibition of Hh pathway dependent cell growth up to 72 hrs by trypan blue assay; assay type: cell-based
In short: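 ASZ001 BCC cells grown in 154CF medium with 2% Chelex-chelated FBS and 0.05 mM CaCl2, treated with compound or DMSO control; viable cells counted by trypan blue after 24, 48 and 72 h.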

[27] = biological target: Protein smoothened (Mus musculus) (UniProt P56726); test: Antagonist activity at Smo in Ptch1+/- mouse medulloblastoma cells assessed as inhibition of Hh signaling pathway by measuring suppression of Gli2 mRNA expression at 10 uM after 24 hrs by qRT-PCR method; in short: as §2
[28] = biological target: Protein smoothened (Mus musculus) (UniProt P56726); test: Antagonist activity at Smo in mouse ASZ001 cells assessed as inhibition of Hh signaling pathway by measuring suppression of Gli2 mRNA expression at 10 uM after 48 hrs by qRT-PCR method; assay type: cell-based; in short: as §1
Protein smoothened = Protein smoothened (Mus musculus, UniProt P56726); test: Inhibition of Bodipy-cyclopamine binding to mouse FLAG-tagged Smo expressed in HEK293 cells after 3 hrs by Hoechst staining based fluorescence assay; assay type: cell-based; in short: as §4
[29] = biological target: Protein smoothened (Mus musculus) (UniProt P56726); test: Antagonist activity at Smo in Ptch1-/- mouse MEF assessed as inhibition of Hh signaling pathway by measuring suppression of HIP1 mRNA expression at 5 uM after 48 hrs by qRT-PCR method
[30] = biological target: Protein smoothened (Mus musculus) (UniProt P56726); test: Antagonist activity at Smo in Ptch1+/- mouse medulloblastoma cells assessed as inhibition of Hh signaling pathway by measuring suppression of CycD1 mRNA expression at 10 uM after 24 hrs by qRT-PCR method; in short: as §2

Chain of Protein smoothened (Mus musculus) (P56726 whole entry): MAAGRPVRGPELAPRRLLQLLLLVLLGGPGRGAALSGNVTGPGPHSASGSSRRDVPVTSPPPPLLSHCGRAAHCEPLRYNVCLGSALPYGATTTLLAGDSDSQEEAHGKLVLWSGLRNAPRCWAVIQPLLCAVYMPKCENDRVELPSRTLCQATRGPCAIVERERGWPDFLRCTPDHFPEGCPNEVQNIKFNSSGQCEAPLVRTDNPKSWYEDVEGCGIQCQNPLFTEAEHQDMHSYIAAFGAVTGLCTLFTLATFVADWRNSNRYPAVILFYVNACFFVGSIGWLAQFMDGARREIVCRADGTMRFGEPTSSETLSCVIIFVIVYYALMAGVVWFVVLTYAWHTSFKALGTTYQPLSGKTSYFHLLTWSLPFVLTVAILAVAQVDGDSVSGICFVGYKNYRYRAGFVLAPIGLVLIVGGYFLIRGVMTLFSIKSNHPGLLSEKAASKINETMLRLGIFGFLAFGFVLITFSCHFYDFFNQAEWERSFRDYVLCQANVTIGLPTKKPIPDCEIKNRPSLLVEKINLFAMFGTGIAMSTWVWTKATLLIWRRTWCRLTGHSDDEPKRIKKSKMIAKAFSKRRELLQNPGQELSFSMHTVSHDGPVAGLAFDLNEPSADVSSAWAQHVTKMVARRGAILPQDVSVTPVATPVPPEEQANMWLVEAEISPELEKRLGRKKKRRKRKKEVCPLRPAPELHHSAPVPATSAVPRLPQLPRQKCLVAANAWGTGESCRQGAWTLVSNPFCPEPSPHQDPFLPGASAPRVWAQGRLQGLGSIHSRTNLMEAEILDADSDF
Chain of Protein smoothened (P56726 whole entry): as above

SMILES: COc1cccc(C(=O)c2c(-c3ccccc3)[nH]c3ccccc3c2=O)c1
- inhibition [1]: Active
- inhibition [2]: Active
- inhibition [3]: Active
- inhibition [4]: Active
- inhibition [5]: Active
- inhibition [6]: Active
- inhibition (Mus musculus): Dose-dependent effect
- IC50 [7]: 12.4 µM
- inhibition [8]: Active
- inhibition [9]: Active
- inhibition [10]: Active
- inhibition [11]: Active
- inhibition [12]: Active
- inhibition [13]: Active
- inhibition [14]: Active
- inhibition [15]: Active
- inhibition [16]: Active
- inhibition [17]: Active
- inhibition [18]: Active
- inhibition [19]: Active
- inhibition [20]: Active
- inhibition [21]: Active
- inhibition [22]: Active
- inhibition [23]: Active
- growth inhibition (GI) [24]: Dose-dependent effect
- inhibition [25]: Active
- growth inhibition (GI) [26]: Dose-dependent effect
- inhibition [27]: Active
- inhibition [28]: Active
- IC50 (Protein smoothened): 13.8 µM
- inhibition [29]: Active
- inhibition [30]: Active

SMILES: O=C(c1ccccc1)c1c(-c2ccccc2)[nH]c2ccc(Br)cc2c1=O
- inhibition [1]: Active
- inhibition [2]: Active
- inhibition [3]: Active
- inhibition [4]: Active
- inhibition [5]: Active
- inhibition [6]: Active
- inhibition (Mus musculus): Dose-dependent effect
- IC50 [7]: 29.4 µM
- inhibition [8]: Active
- inhibition [9]: Active
- inhibition [10]: Active
- inhibition [11]: Active
- inhibition [12]: Active
- inhibition [13]: Active
- inhibition [14]: Active
- inhibition [15]: Active
- inhibition [16]: Active
- inhibition [17]: Active
- inhibition [18]: Active
- inhibition [19]: Active
- inhibition [20]: Active
- inhibition [21]: Active
- inhibition [22]: Active
- inhibition [23]: Active
- growth inhibition (GI) [24]: Dose-dependent effect
- inhibition [25]: Active
- growth inhibition (GI) [26]: Dose-dependent effect
- inhibition [27]: Active
- inhibition [28]: Active
- IC50 (Protein smoothened): 24 µM
- inhibition [29]: Active
- inhibition [30]: Active
